Results from ChEMBL document CHEMBL1124226, “Benzothiopyranoindazoles, a new class of chromophore modified anthracenedione anticancer agents. Synthesis and activity against murine leukemias” (J Med Chem, 1988).
pIC50: −log10 of the molar value.

What was measured:
P388 leukemia (mouse) = assay: Net log value for P388 leukemia cell kill in mice was determined
P388 [1] = assay: In vivo for the optimal dose for activity against P388 leukemia per injection; format: functional, Mus musculus
Outline: (§1)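 P388 leukemia in mice, drug given ip on days 1-5 (Q01D×5, IP/IP, NCI testing protocol). Optimum response taken over doses, expressed as mg/kg per injection. Read-outs are %T/C survival and net log cell kill (Schabel method). Cured mice are included in the %T/C and net kill calculations.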

L1210 [2] = assay: In vitro for its inhibitory activity against murine L1210 leukemia; format: functional, cell-based; settings: Mus musculus
P388 [3] = assay: Percentage T/C survival (treated vs control) against P388 leukemia (day 30 surv); format: functional, Mus musculus
Outline: as §1

L1210 [4] = assay: In vitro for its inhibitory activity against murine L1210 leukemia; Inactive; format: functional, cell-based, Mus musculus
Mus musculus [5] = species: Mus musculus; assay: % T/C survival against murine B-16 melanoma (day 60 surv); format: functional
Outline: (§2)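 Murine B-16 melanoma in vivo. Optimal dose given as mg/kg per injection. Response is % T/C survival, with day-60 survivors reported as number per group (of 10 or 6).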

Mus musculus [6] = assay: The compound was evaluated in vivo for the optimal dose for activity against murine B-16 melanoma; format: functional
Outline: as §2

pIC50 (L1210 [2])	IC50 (L1210 [4])	Structure (SMILES)	Net log cell kill (P388 leukemia (mouse))	Dose (P388 [1])	T/C (P388 [3])	T/C (Mus musculus [5])	Dose (Mus musculus [6])
6.85	–	CCN(CC)CCn1nc2c3c(c(NC(=O)CN)ccc31)Sc1cc(O)ccc1-2.Cl.O	–	100 mg/kg	195%	–	–
–	Not Active	CCN(CC)CCn1nc2c3c(c(NCCNC(=O)OC(C)(C)C)ccc31)Sc1cc(OC)ccc1-2	–	6.3 mg/kg	93%	–	–
6.72	–	CCN(CC)CCn1nc2c3c(c(N)ccc31)Sc1cc(O)ccc1-2	–	–	–	–	–
6.70	–	CCN(CC)CCn1nc2c3c(c(NCCNCCO)ccc31)Sc1ccc(OC)cc1-2.Cl	3.2	25 mg/kg	–	–	–
7.30	–	CCN(CC)CCNc1ccc2c3c(nn2CCN(CC)CC)-c2ccccc2Sc13.Cl	1.6	25 mg/kg	–	–	–
6.68	–	CCN(CC)CCn1nc2c3c(c(NCCN)ccc31)Sc1ccc(OC)cc1-2.Cl.O	3.9	12.5 mg/kg	–	–	–
6.59	–	CCN(CC)CCn1nc2c3c(c(NCCCN)ccc31)Sc1ccccc1-2.Cl.O	> 6.6	50 mg/kg	262%	–	–
–	Not Active	CCN(CC)CCn1nc2c3c(c(NC(=O)CNC(=O)OC(C)(C)C)ccc31)Sc1cc(OC)ccc1-2	–	–	–	–	–
–	Not Active	CCN(CC)CCn1nc2c3c(c(NCCN)ccc31)Sc1cc(OC)ccc1-2.Cl.O	-0.4	25 mg/kg	133%	–	–
5.82	–	CCN(CC)CCn1nc2c3c(c(N)ccc31)Sc1ccc(OC)cc1-2.Cl	1.4	50 mg/kg	–	–	–
–	Not Active	CCN(CC)CCn1nc2c3c(c(NCCNC(=O)OC(C)(C)C)ccc31)Sc1cccc(OC)c1-2	–	–	–	–	–
–	Not Active	CCN(CC)CCn1nc2c3c(c(NCCN4CCOC4=O)ccc31)Sc1ccc(OC)cc1-2.Cl.O	6	100 mg/kg	220%	–	–
–	Not Active	CCN(CC)CCn1nc2c3c(c(N)ccc31)Sc1cc(OC)ccc1-2.Cl.O	–	–	–	–	–
7.82	–	CCN(CC)CCn1nc2c3c(c(NC(=O)CN)ccc31)Sc1ccccc1-2.Cl.O	2.4	20 mg/kg	184%	–	–
8.59	–	CCN(CC)CCn1nc2c3c(c(NCCN)ccc31)Sc1ccc(O)cc1-2.Cl.O	–	0.8 mg/kg	186%	–	–
–	Not Active	CCN(CC)CCn1nc2c3c(c(NCCN)ccc31)Sc1c(O)cccc1-2.Cl.O	-0.9	6.3 mg/kg	122%	–	–
7.32	–	Br.CCN(CC)CCn1nc2c3c(c(NCCN)ccc31)Sc1cccc(O)c1-2	2.8	12.5 mg/kg	177%	–	–
8.37	–	CCN(CC)CCn1nc2c3c(c(NCCN4CCOC4=O)ccc31)Sc1ccc(O)cc1-2.Cl.O	–	12.5 mg/kg	–	–	–
6.09	–	CCN(CC)CCn1nc2c3c(c(NCCN4CCOC4=O)ccc31)Sc1ccccc1-2	6	100 mg/kg	–	–	–

The remaining lines, values behind:

Structure (SMILES)	pIC50 (L1210 [2])	IC50 (L1210 [4])	Net log cell kill (P388 leukemia (mouse))	Dose (P388 [1])	T/C (P388 [3])	T/C (Mus musculus [5])	Dose (Mus musculus [6])
CCN(CC)CCn1nc2c3c(c(NCCN)ccc31)S(=O)(=O)c1ccccc1-2.Cl.O	5.92	–	1.8	100 mg/kg	159%	–	–
Cl.NCCn1nc2c3c(c(NCCNCCO)ccc31)Sc1ccccc1-2	7.66	–	> 6.7	12.5 mg/kg	233%	–	–
CCN(CC)CCn1nc2c3c(c(Cl)ccc31)[S+]([O-])c1ccccc1-2 (centres undefined)	–	Not Active	–	–	–	–	–
CN(C)CCCn1nc2c3c(c(NCCN)ccc31)Sc1ccccc1-2.Cl.O	7.57	–	> 6.7	12.5 mg/kg	–	–	–
CCN(CC)CCn1nc2c3c(c(N)ccc31)Sc1ccc(O)cc1-2.Cl.O	7.96	–	> 6.7	6.3 mg/kg	–	264%	1.8 mg/kg
Br.CCN(CC)CCn1nc2c3c(c(NCCNCCO)ccc31)Sc1c(O)ccc(O)c1-2	–	Not Active	0.1	50 mg/kg	–	–	–
Br.Nc1ccc2c3c(nn2CCNCCO)-c2cc(O)ccc2Sc13	7.64	–	4.2	3.1 mg/kg	192%	–	–
CCN(CC)CCn1nc2c3c(c(N)ccc31)Sc1c(OC)cccc1-2.Cl	–	Not Active	-1.5	25 mg/kg	109%	–	–
CN(C)CCn1nc2c3c(c(N)ccc31)Sc1ccccc1-2.Cl.O	7.20	–	1.8	12.5 mg/kg	165%	–	–
Cl.O.O=S1(=O)c2ccccc2-c2nn(CCNCCO)c3ccc(NCCNCCO)c1c23	–	Not Active	2.5	200 mg/kg	168%	–	–
COc1cccc2c1C(=O)c1c(O)c3c(c(O)c1C2=O)C[C@@](O)(C(=O)CO)C[C@@H]3O[C@H]1C[C@H](N)[C@H](O)[C@H](C)O1 [DOXORUBICIN]	–	–	–	2 mg/kg	232%	434%	1 mg/kg
CCN(CC)CCn1nc2c3c(c(Cl)ccc31)S(=O)(=O)c1ccccc1-2	5.66	–	–	–	–	–	–
CCN(CC)CCn1nc2c3c(c(N)ccc31)Sc1cccc(OC)c1-2	5.70	–	–	–	–	–	–
CCN(CC)CCNc1ccc2c3c(nn2CCN(CC)CC)-c2ccccc2S(=O)(=O)c13	–	Not Active	-1.6	12.5 mg/kg	101%	–	–
CC(=O)NCCn1nc2c3c(c(NCCN4CCOC4=O)ccc31)Sc1ccccc1-2	–	Not Active	-1.6	12.5 mg/kg	100%	–	–
CCN(CC)CCNc1ccc2c3c(nn2CCNCCO)-c2ccccc2Sc13.Cl.O	6.62	–	0.5	25 mg/kg	–	–	–
CN(C)CCCn1nc2c3c(c(N)ccc31)Sc1ccccc1-2.Cl.O	5.70	–	4	100 mg/kg	197%	–	–
CN(C)CCn1nc2c3c(c(NCCN)ccc31)Sc1ccccc1-2.Cl.O	7.82	–	> 6.7	12.5 mg/kg	270%	–	–
CCN(CC)CCn1nc2c3c(c(N)ccc31)Sc1cccc(O)c1-2	7.21	–	–	–	–	–	–
O=S1(=O)c2ccccc2-c2nn(CCNCCO)c3ccc(Cl)c1c23	6.04	–	–	–	–	–	–
Cl.NCCn1nc2c3c(c(N)ccc31)Sc1ccccc1-2	7.00	–	3.1	12.5 mg/kg	181%	–	–
CCN(CC)CCn1nc2c3c(c(N)ccc31)Sc1ccccc1-2	7.00	–	2.2	25 mg/kg	–	112%	12 mg/kg
CCN(CC)CCn1nc2c3c(c(NCCN4C(=O)c5ccccc5C4=O)ccc31)Sc1c(OC)cccc1-2	–	Not Active	-1.5	12.5 mg/kg	107%	–	–
O=C1OCCN1CCNc1ccc2c3c(nn2CCNCCO)-c2ccccc2Sc13	6.27	–	–	–	–	–	–
CC(=O)OCCN(CCn1nc2c3c(c(N)ccc31)Sc1ccccc1-2)C(C)=O.Cl	–	Not Active	-1.3	400 mg/kg	117%	–	–
CC(=O)NCCn1nc2c3c(c(N)ccc31)Sc1ccccc1-2.Cl	–	Not Active	-1.7	100 mg/kg	100%	–	–
